Results reported in ChEMBL document CHEMBL1132644, “Substituted isoquinolines and quinazolines as potential antiinflammatory agents. Synthesis and biological evaluation of inhibitors of tumor necrosis factor alpha” (J Med Chem, 1999).

Legend:
[1] = system: Jurkat; test: Cell toxicity against jurkat cells determined using MTT assay; type: functional, cell-based; details: Homo sapiens
Procedure, shortened: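 Jurkat cells, MTT (3-[4,5-dimethylthiazol-2-yl]-2,5-diphenyltetrazolium bromide) read-out. The value is the µM concentration that inhibited growth by 50% of control.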

[2] = molecular target: Tumor necrosis factor (Homo sapiens, UniProt P01375); test: The compound was tested in vitro for inhibitory activity against Tumor necrosis factor alpha from human PMBC cell line by ELISA test.; type: functional, cell-based
Procedure, shortened: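 PBMC isolated from heparinized normal human blood by Ficoll-Histopaque, cultured in RPMI 1640 with 20% autologous plasma and L-glutamine. Compounds were added at 2× in an equal volume, 60 min preincubation, then LPS stimulation. Supernatant was taken 18 h later. TNFα sandwich ELISA (2 µg/mL mouse anti-human capture, BSA block, 2 h at 37 °C), standard curve. IC50 is the µM concentration giving 50% inhibition versus control; a subset was run in ≥3 separate experiments.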

Sequence of Tumor necrosis factor (P01375 whole entry): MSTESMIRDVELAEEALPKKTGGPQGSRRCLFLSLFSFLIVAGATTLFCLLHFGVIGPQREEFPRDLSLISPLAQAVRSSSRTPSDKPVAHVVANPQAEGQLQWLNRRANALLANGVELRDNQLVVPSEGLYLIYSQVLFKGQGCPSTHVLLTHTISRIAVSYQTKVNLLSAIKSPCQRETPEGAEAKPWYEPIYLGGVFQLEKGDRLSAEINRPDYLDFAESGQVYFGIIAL

Row | Compound | IC50 [1] [µM] | IC50 [2] [µM]
1 | CCOC(=O)CCCn1ccc2cc(OC(=O)OCC)c(OC(=O)OCC)cc2c1=O | 40 | 11
2 | CNC(=O)CCCn1ccc2cc(OC)c(OC)cc2c1=O | – | > 100
3 | CCOC(=O)CCCn1cnc2ccccc2c1=O | – | > 25
4 | CCOC(=O)CCCn1cc(Br)c2cc(O)c(O)cc2c1=O | 11 | 1
5 | CCOC(=O)CCCOc1nc(Nc2ccc(Br)cc2)nc2cc(OC)c(OC)cc12 | – | > 25
6 | CCOC(=O)CCCn1cc(F)c2cc(OC)c(OC)cc2c1=O | – | 20
7 | CCOC(=O)CCCn1cc(Br)c2cc(OC)c(OC)cc2c1=O | – | 51
8 | CCOC(=O)CCCn1cc(F)c2c(F)c(OC)c(OC)cc2c1=O | – | > 100
9 | COc1cc2ccnc(Nc3cccc(Br)c3)c2cc1OC | – | 37
10 | CCOC(=O)CCCn1cc(C#N)c2cc(OC)c(OC)cc2c1=O | 10 | 5
11 | CCOC(=O)CCCn1c(Cl)nc2cc(OC)c(OC)cc2c1=O | – | 48
12 | CCOC(=O)CCCCn1cnc2cc(OC)c(OC)cc2c1=O | 8 | 6
13 | CCOC(=O)CCCN1CNc2ccc(N)cc2C1=O | > 100 | 10
14 | CCOC(=O)CCCn1ccc2cc(OC(C)=O)c(OC(C)=O)cc2c1=O | 40 | –
15 | COc1cc2ccnc(Nc3cccc(Cl)c3)c2cc1OC | – | 33
16 | CCOC(=O)CCCn1cnc2cccc(Cl)c2c1=O | – | > 25
17 | CCOC(=O)CCCn1cnc2cc([N+](=O)[O-])ccc2c1=O | – | > 25
18 | CCOC(=O)CCCn1c(Nc2ccccc2)nc2cc(OC)c(OC)cc2c1=O | – | > 25
19 | CCOC(=O)CCCOc1nc(Nc2ccccc2)nc2cc(OC)c(OC)cc12 | – | > 25
20 | CCOC(=O)CCCOc1nc(N(C)C)nc2cc(OC)c(OC)cc12 | – | > 25
21 | CCOC(=O)CCCn1cnc2cc(N)ccc2c1=O | 13 | 9

Row | Compound | IC50 [1] [µM] | IC50 [2] [µM]
22 | CCOC(=O)CCCn1cnc2ccc(N)cc2c1=O | > 50 | 4
23 | CCOC(=O)CCCN1CNc2cc(N)ccc2C1=O | > 50 | 5
24 | COc1cc2ccn(CCCC(=O)O)c(=O)c2cc1OC | – | > 100
25 | CCOC(=O)CCCn1cc(CN)c2cc(OC)c(OC)cc2c1=O | 7 | 13
26 | CCOC(=O)CCCCn1ccc2cc(OC)c(OC)cc2c1=O | 22 | 21
27 | CCCn1c(=O)n(CCCC(=O)OCC)c(=O)c2nccnc21 | > 25 | 3
28 | CCOC(=O)CCCn1cnc2cc(Cl)ccc2c1=O | – | > 25
29 | CCOC(=O)CCCn1ccc2ccccc2c1=O | > 50 | 5
30 | CCOC(=O)CCCn1cnc2cc(OC)c(OC)c(N)c2c1=O [listing 1 of 2 here] | – | 15
31 | CCOC(=O)CCCn1cnc2cc(OC)c(OC)c([N+](=O)[O-])c2c1=O | > 25 | 11
32 | CCOC(=O)CCCn1c(Nc2ccc(Br)cc2)nc2cc(OC)c(OC)cc2c1=O | – | > 50
33 | CCOC(=O)CCCn1cnc2cc(F)c(F)cc2c1=O | – | > 25
34 | COc1cc2ccnc(Nc3ccc(Br)cc3)c2cc1OC | – | 38
35 | CCOC(=O)CCCn1cnc2cc(OC)c(OC)cc2c1=O | 3 | 3
36 | CCOC(=O)CCCn1cnc2cc(OC)c(OC)c(NC(C)=O)c2c1=O | – | > 100
37 | CCOC(=O)CCCn1cnc2ccc([N+](=O)[O-])cc2c1=O | – | > 25
38 | CCOC(=O)CCCn1c(N=[N+]=[N-])nc2cc(OC)c(OC)cc2c1=O | > 25 | 14
39 | CCOC(=O)CCn1ccc2cc(OC)c(OC)cc2c1=O | – | 50
40 | CCOC(=O)CCCn1cc(C(C)=O)c2cc(OC)c(OC)cc2c1=O | 47 | 15
41 | CCOC(=O)CCCn1c(N)nc2cc(OC)c(OC)cc2c1=O | – | > 25
42 | COc1cc2ccnc(NCCO)c2cc1OC | – | 55

Row | Compound | IC50 [1] [µM] | IC50 [2] [µM]
43 | CNC(=O)CCCn1cc(Br)c2cc(OC)c(OC)cc2c1=O | – | > 100
44 | CCOC(=O)CCCn1cnc2ccc(Br)cc2c1=O | – | > 25
45 | CCOC(=O)CCCn1cnc2cc(O)c(O)cc2c1=O | – | 48
46 | COc1cc2ccnc(Nc3ccccc3)c2cc1OC | – | > 100
47 | CCOC(=O)CCCn1cnc2cc(OC)c(OC)c(N=[N+]=[N-])c2c1=O | – | > 25
48 | CCOC(=O)CCCn1ccc2cc(OC)c(OC)cc2c1=O | > 50 | 5
49 | CCOC(=O)CCCn1cnc2ccc(Cl)cc2c1=O | – | > 25
50 | COc1cc2ccnc(Nc3ccc(Cl)cc3)c2cc1OC | – | 35
51 | CCOC(=O)CCCn1ccc2cc(O)c(O)cc2c1=O | 47 | 2
52 | CCOC(=O)CCCn1cnc2cc(F)ccc2c1=O | – | > 25
53 | CCOC(=O)CCCn1c(Nc2ccc(N=[N+]=[N-])cc2)nc2cc(OC)c(OC)cc2c1=O | – | > 50
54 | CCOC(=O)CCCn1cc([N+](=O)[O-])c2cc(OC)c(OC)cc2c1=O | – | 35
55 | CCOC(=O)CCCOc1nc(Cl)nc2cc(OC)c(OC)cc12 | – | 68
56 | CCOC(=O)CCCn1cnc2cc(OC)c(OC)c(Cl)c2c1=O | 89 | 22
57 | CCOC(=O)CCn1cnc2cc(OC)c(OC)cc2c1=O | > 25 | 9
58 | CCOC(=O)CCCn1cnc2ccc(F)cc2c1=O | – | > 25
59 | CCOC(=O)CCCn1cc(N)c2cc(OC)c(OC)cc2c1=O | – | 37
60 | COc1cc2ccn(CCCC(=O)OCCN3CCOCC3)c(=O)c2cc1OC | > 100 | 10
61 | CCOC(=O)CCCn1cnc2cc(OC)c(OC)c(N)c2c1=O [listing 2 of 2 here] | > 100 | 20
